# Experimental data collected from several papers.
# Lines come from different studies, so protocols differ.
# BCHE: Cholinesterase (BCHE, Homo sapiens, UniProt P06276)
# Oprk1: Kappa-type opioid receptor (Oprk1, Mus musculus, UniProt P33534)
Compound,target,read-out,mode,method,concentration,endpoint,value
COc1cc(/C=C/C(=O)O)ccc1OCc1cn(CC(=O)Nc2cccc(Cl)c2)nn1,BCHE,enzyme activity,inhibitor,Ellman,40 µM,inhibition,15.3%
CC(C)[C@H](CN1CCc2ccccc2C1)NC(=O)Cc1c[nH]c2ccccc12,Oprk1,ligand displacement,,radioligand,10 µM,inhibition,90%
[2H]c1c([2H])c([C@]2([2H])CCCN2C(=O)C(C)(C)Oc2ccc3cn[nH]c3c2)c([2H])c([2H])c1C([2H])([2H])[2H],"MAP kinase-interacting serine/threonine-protein kinase 2 (MKNK2, Homo sapiens, UniProt Q9HBH9)",binding,,competition with immobilised ligand,1 µM,remaining binding,100%
CC(C)[C@H](CN1CCc2ccccc2C1)NC(=O)c1cccc(-c2cccc(O)c2)c1,Oprk1,ligand displacement,,radioligand,10 µM,inhibition,81%
CN1CCC[C@H]1c1cccnc1,"Sodium-dependent noradrenaline transporter (SLC6A2, Homo sapiens, UniProt P23975)",ligand displacement,,,50 µM,inhibition,8.2%
COc1cc(/C=C/C(=O)O)ccc1OCc1cn(CC(=O)Nc2ccc(Cl)cc2Cl)nn1,BCHE,enzyme activity,inhibitor,Ellman,40 µM,inhibition,58.2%
CC(C)CC(=O)OC[C@H]1O[C@@](C#N)(c2ccc3c(N)ncnn23)[C@H](O)[C@@H]1O,"Neuronal acetylcholine receptor; alpha3/beta4 (Homo sapiens, UniProt P30926+P32297)",cell-free assay,,,20 µM,inhibition,-5%
c1cncc([C@@H]2CCCN2)c1,"Muscarinic acetylcholine receptor M5 (CHRM5, Homo sapiens, UniProt P08912)",ligand displacement,,,50 µM,inhibition,-2.02%
